Measured values: ChEMBL document CHEMBL1146760, “3,4-Dihydronaphthalen-1(2H)-ones: novel ligands for the benzodiazepine site of alpha5-containing GABAA receptors” (Bioorg Med Chem Lett, 2004)

Experiments:
[1] = biological target: T1, GABA-A receptor; alpha-5/beta-3/gamma-2 (Homo sapiens, UniProt P18507+P28472+P31644); experiment: Inhibition of [3H]-Ro- 15-1788 binding to human GABA-A receptor alpha-5-beta-3-gamma-2 subunits; format: protein-complex assay
T1 sequence (P18507 whole entry): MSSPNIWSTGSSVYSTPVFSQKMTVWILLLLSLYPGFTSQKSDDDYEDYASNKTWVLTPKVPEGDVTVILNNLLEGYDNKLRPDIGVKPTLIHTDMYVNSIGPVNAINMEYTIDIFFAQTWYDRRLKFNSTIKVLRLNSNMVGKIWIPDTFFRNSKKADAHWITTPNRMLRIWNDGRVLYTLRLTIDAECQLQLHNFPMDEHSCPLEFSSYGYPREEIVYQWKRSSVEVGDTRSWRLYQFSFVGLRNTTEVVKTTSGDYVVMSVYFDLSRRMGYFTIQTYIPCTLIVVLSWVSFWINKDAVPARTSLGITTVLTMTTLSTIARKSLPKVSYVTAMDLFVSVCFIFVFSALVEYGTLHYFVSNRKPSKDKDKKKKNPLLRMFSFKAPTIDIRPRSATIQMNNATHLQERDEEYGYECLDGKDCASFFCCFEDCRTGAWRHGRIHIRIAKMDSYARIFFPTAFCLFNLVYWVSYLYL
T1 sequence (P28472 whole entry): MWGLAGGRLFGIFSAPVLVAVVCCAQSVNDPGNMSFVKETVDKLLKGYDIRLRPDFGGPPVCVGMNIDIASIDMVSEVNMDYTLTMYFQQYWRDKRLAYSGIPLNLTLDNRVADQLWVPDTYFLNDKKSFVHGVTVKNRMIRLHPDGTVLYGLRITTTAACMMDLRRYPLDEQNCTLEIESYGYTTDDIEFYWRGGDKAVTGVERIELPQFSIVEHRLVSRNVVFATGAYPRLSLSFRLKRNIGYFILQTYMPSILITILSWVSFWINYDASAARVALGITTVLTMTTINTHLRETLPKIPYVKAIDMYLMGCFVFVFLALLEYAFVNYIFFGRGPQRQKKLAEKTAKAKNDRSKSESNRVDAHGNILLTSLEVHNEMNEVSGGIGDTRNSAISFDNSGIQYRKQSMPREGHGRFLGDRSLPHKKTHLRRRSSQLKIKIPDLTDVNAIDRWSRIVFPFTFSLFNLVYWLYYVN
T1 sequence (P31644 whole entry): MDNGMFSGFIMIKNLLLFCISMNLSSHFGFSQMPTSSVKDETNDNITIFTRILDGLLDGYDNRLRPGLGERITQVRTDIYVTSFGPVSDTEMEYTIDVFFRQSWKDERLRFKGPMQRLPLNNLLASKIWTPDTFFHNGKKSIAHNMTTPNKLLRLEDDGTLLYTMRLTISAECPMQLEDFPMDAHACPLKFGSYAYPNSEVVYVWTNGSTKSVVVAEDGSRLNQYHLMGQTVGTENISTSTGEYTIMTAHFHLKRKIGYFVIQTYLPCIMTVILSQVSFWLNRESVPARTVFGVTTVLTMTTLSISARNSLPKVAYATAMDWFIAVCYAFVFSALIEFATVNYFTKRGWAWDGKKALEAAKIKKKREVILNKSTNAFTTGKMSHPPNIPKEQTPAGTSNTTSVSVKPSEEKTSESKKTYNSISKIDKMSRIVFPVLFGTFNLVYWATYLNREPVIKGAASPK
Summary of the method: (§1)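 Displacement of [3H]Ro 15-1788 from recombinant human GABAA receptor subtypes; Ki reported as mean ± SEM of at least three independent determinations, or mean of two determinations with both individual values shown.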

[2] = biological target: T2, Gamma-aminobutyric acid receptor subunit alpha-5 (Homo sapiens) (UniProt P31644); experiment: Selectivity for GABA-A receptor alpha-5 subunit over alpha1,2,3 (range 16-38)
T2 sequence (whole entry): T1 sequence (P31644 whole entry)

[3] = biological target: T3, GABA-A receptor; alpha-2/beta-3/gamma-2 (Homo sapiens, UniProt P18507+P28472+P47869); experiment: Inhibition of [3H]-Ro- 15-1788 binding to recombinant human gamma-aminobutyric-acid A receptor alpha-2-beta-3-gamma-2; format: protein-complex assay; summary of the method: as §1
T3 sequence (P18507 whole entry): T1 sequence (P18507 whole entry)
T3 sequence (P28472 whole entry): T1 sequence (P28472 whole entry)
T3 sequence (P47869 whole entry): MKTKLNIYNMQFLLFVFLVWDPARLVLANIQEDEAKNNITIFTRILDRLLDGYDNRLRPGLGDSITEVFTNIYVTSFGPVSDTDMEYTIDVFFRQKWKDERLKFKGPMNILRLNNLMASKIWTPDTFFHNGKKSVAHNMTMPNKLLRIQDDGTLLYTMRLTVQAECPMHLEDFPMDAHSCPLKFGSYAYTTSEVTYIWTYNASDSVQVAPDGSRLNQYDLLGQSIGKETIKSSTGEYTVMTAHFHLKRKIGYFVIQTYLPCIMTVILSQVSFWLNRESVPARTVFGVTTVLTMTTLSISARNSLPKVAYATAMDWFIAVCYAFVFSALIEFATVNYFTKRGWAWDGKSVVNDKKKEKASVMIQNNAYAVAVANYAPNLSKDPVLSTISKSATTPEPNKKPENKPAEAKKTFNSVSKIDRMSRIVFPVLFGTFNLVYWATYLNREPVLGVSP

[4] = biological target: T4, GABA-A receptor; alpha-3/beta-3/gamma-2 (Homo sapiens, UniProt P18507+P28472+P34903); experiment: Inhibition of [3H]-Ro- 15-1788 binding to recombinant human gamma-aminobutyric-acid A receptor alpha-3-beta-3-gamma-2; format: protein-complex assay; summary of the method: as §1
T4 sequence (P18507 whole entry): T1 sequence (P18507 whole entry)
T4 sequence (P28472 whole entry): T1 sequence (P28472 whole entry)
T4 sequence (P34903 whole entry): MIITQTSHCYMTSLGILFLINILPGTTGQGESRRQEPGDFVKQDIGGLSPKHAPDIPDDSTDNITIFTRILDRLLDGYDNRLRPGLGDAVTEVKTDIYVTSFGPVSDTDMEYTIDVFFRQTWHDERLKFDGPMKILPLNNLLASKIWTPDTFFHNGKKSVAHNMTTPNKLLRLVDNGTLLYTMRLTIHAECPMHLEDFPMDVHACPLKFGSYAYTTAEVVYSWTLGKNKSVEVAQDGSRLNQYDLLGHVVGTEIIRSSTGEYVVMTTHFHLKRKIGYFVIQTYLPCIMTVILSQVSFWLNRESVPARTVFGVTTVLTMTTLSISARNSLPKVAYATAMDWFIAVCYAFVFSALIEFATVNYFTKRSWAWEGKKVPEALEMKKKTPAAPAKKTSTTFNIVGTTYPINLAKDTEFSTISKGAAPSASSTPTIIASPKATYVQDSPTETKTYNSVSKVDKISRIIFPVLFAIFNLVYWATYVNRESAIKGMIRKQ

[5] = biological target: T5, GABA-A receptor; alpha-1/beta-3/gamma-2 (Homo sapiens, UniProt P14867+P18507+P28472); experiment: Inhibition of [3H]-Ro- 15-1788 binding to recombinant human gamma-aminobutyric-acid A receptor alpha-1-beta-3-gamma-2; format: protein-complex assay; summary of the method: as §1
T5 sequence (P14867 whole entry): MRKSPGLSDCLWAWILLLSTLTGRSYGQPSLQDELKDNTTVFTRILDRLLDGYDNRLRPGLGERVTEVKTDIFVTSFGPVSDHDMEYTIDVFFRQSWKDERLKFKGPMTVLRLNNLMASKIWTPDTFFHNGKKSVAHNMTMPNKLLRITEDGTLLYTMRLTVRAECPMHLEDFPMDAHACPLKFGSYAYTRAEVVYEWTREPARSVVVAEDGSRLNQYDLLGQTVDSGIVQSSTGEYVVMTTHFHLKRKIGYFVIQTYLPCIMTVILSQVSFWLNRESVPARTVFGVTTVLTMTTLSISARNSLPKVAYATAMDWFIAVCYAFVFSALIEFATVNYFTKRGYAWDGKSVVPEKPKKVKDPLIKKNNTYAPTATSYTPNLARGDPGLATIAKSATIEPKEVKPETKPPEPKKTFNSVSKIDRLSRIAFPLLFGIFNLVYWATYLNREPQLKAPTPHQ
T5 sequence (P18507 whole entry): T1 sequence (P18507 whole entry)
T5 sequence (P28472 whole entry): T1 sequence (P28472 whole entry)

[6] = biological target: T6, GABA-A receptor; alpha-5/beta-3/gamma-2 (Homo sapiens) (UniProt P18507+P28472+P31644); experiment: Percentage modulation of submaximal (EC20) response to GABA-A receptor alpha-5-beta-3-gamma-2 subunits expressed in mouse fibroblast L(tk-) cells; format: functional, cell-based
Summary of the method: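 Whole-cell patch clamp of mouse fibroblast L(tk⁻) cells stably expressing human α5β3γ2. Percentage maximum modulation of current relative to a submaximal (EC20) GABA response, taken from fitted concentration–response curves. Mean ± SEM of at least three individual curves.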

[7] = biological target: T2, Gamma-aminobutyric acid receptor subunit alpha-5 (Homo sapiens); experiment: Selectivity for GABA-A receptor alpha-5 subunit over alpha1,2,3 (range 10-13)
[8] = biological target: T2, Gamma-aminobutyric acid receptor subunit alpha-5 (Homo sapiens); experiment: Selectivity for GABA-A receptor alpha-5 subunit over alpha1,2,3
[9] = biological target: T6, GABA-A receptor; alpha-5/beta-3/gamma-2 (Homo sapiens); experiment: Percentage modulation of submaximal (EC20) response to GABA-A receptor alpha-5-beta-3-gamma-2 subunits expressed in Xenopus laevis oocytes; format: functional, cell-based; settings: Oocyte
[10] = biological target: T2, Gamma-aminobutyric acid receptor subunit alpha-5 (Homo sapiens); experiment: Selectivity for GABA-A receptor alpha-5 subunit over alpha1,2,3 (range 7-13)
[11] = biological target: T2, Gamma-aminobutyric acid receptor subunit alpha-5 (Homo sapiens); experiment: Selectivity for GABA-A receptor alpha-5 subunit over alpha1,2,3 (range 3-12)
[12] = biological target: T2, Gamma-aminobutyric acid receptor subunit alpha-5 (Homo sapiens); experiment: Selectivity for GABA-A receptor alpha-5 subunit over alpha1,2,3 (range 6-8)
[13] = biological target: T2, Gamma-aminobutyric acid receptor subunit alpha-5 (Homo sapiens); experiment: Selectivity for GABA-A receptor alpha-5 subunit over alpha1,2,3 (range 14-35)
[14] = biological target: T2, Gamma-aminobutyric acid receptor subunit alpha-5 (Homo sapiens); experiment: Selectivity for GABA-A receptor alpha-5 subunit over alpha1,2,3 (range 6-14)
[15] = biological target: T2, Gamma-aminobutyric acid receptor subunit alpha-5 (Homo sapiens); experiment: Selectivity for GABA-A receptor alpha-5 subunit over alpha1,2,3 (range 5-11)
[16] = biological target: T2, Gamma-aminobutyric acid receptor subunit alpha-5 (Homo sapiens); experiment: Selectivity for GABA-A receptor alpha-5 subunit over alpha1,2,3 (range 5-15)
[17] = biological target: T2, Gamma-aminobutyric acid receptor subunit alpha-5 (Homo sapiens); experiment: Selectivity for GABA-A receptor alpha5 subunit over alpha1,2,3 (range 5-9)

Compound | Ki [1] [µM] | Ki [3] [µM] | Ki [4] [µM] | Ki [5] [µM] | Efficacy [6] [%] | Efficacy [9] [%] | also measured
CC1CC(=O)c2c(SCc3ncn(C)n3)ccc(-c3nccs3)c2C1 (stereo not given) | 0.001 | 0.02 | 0.016 | 0.038 | 29 |  | Selectivity [2]: 38
COc1nc(CSc2ccc(-c3nccs3)c3c2C(=O)CC(C)C3)ns1 (stereo not given) | 0.0032 | 0.034 | 0.035 | 0.04 | 57 |  | Selectivity [7]: 13
CCSc1ccc(-c2cccc[n+]2[O-])c2c1C(=O)CC(C)C2 (stereo not given) | 0.025 | 0.271 | 0.286 | > 0.3 | 80 |  | Selectivity [8]: > 11
CCSc1ccc(-c2ccccn2)c2c1C(=O)CC(C)C2 (stereo not given) | 0.0019 | 0.013 | 0.015 | 0.025 |  | 2 | Selectivity [10]: 13
CSc1ccc(-c2ccccn2)c2c1C(=O)CC(C)(C)C2 | 0.019 | 0.06 | 0.059 | 0.229 | -32 |  | Selectivity [11]: 12
CSc1ccc(-c2ccccn2)c2c1C(=O)CC(C)C2 (stereo not given) | 0.0075 | 0.063 | 0.042 | 0.063 |  | -5 | Selectivity [12]: 8
CCc1c(C(=O)OC)ncc2[nH]c3cc(OC)c(OC)cc3c12 |  |  |  |  | -57 | -34 | 
CCSc1ccc(-c2ccccn2)c2c1C(=O)CCC2 | 0.103 | > 0.3 | > 0.3 | > 0.3 |  |  | Selectivity [8]: > 3
CC1CC(=O)c2c(SCc3cn[nH]n3)ccc(-c3nccs3)c2C1 (stereo not given) | 0.0026 | 0.057 | 0.036 | 0.092 | 6 |  | Selectivity [13]: 35
CNC1=Nc2ccc(Cl)cc2C(c2ccccc2)=[N+]([O-])C1 |  |  |  |  | 99 | 134 | 
CCSc1ccc(-c2ncco2)c2c1C(=O)CC(C)C2 (stereo not given) | 0.0026 | 0.038 | 0.016 | 0.037 |  | 5 | Selectivity [14]: 14
CC1CC(=O)c2c(Sc3cccs3)ccc(-c3ccccn3)c2C1 (stereo not given) | 0.0005 | 0.0054 | 0.0045 | 0.0023 |  | 50 | Selectivity [15]: 11
CCSc1ccc(-c2nccs2)c2c1C(=O)CC(C)C2 (stereo not given) | 0.001 | 0.015 | 0.012 | 0.0054 |  | -8 | Selectivity [16]: 15
CCSc1ccc(-c2cnccn2)c2c1C(=O)CC(C)C2 (stereo not given) | 0.0021 | 0.019 | 0.013 | 0.011 |  | 2 | Selectivity [17]: 9
